{
  "source": "paper PMC7904387",
  "about": "(Nature chemical biology, 2020)",
  "key": {"advanced solid tumors": {"system": "advanced solid tumors", "conditions": "cited from earlier work"}, "UBE1 [1]": {"target": "T1, UBE1 (Homo sapiens, UniProt P22314)", "T1 sequence (P22314 1-1058)": "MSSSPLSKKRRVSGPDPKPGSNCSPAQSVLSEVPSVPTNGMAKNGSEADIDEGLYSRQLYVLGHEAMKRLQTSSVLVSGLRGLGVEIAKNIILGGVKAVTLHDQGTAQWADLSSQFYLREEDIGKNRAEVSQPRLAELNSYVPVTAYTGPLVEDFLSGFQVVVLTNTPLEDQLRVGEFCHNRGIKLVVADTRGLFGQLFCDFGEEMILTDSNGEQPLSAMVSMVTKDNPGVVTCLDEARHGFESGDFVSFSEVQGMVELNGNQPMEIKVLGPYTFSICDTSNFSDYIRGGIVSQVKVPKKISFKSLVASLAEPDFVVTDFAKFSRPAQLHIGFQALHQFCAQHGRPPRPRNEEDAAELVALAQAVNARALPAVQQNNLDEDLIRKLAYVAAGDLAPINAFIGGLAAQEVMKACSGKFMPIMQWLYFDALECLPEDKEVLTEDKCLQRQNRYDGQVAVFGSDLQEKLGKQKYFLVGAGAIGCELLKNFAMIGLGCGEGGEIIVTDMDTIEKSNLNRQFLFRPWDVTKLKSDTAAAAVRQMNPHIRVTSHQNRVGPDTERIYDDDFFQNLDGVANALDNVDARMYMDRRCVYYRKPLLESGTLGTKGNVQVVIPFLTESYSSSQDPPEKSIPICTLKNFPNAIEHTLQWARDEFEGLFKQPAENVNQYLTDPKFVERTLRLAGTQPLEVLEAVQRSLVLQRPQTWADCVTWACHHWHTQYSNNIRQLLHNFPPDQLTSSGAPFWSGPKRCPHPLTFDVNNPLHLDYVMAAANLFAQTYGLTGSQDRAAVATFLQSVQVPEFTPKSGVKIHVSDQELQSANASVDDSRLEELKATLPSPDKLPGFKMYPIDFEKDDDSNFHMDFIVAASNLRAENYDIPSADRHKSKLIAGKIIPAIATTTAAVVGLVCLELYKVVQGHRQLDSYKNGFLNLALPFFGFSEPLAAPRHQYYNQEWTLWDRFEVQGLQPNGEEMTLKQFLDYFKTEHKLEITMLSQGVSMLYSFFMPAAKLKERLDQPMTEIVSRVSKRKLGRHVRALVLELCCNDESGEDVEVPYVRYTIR", "test": "HXMS, deuterium exchange into peptide with and without UBE1", "format": "binding", "conditions": "incubation with UBE1, 10 sec labeling", "procedure,_shortened": "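Labelling was by 18-fold dilution into D2O buffer (pD 8) for 10 sec, quenched with guanidinium chloride/formic acid (pH 2), then LC-MS. Uptake was not back-exchange corrected. Difference = with UBE1 minus peptide alone; ≥2 biological replicates.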"}, "UBE1 [2]": {"target": "T1, UBE1", "test": "Streptavidin capture", "format": "binding", "conditions": "UBE1 10 pmol, biotinylated peptide 5 nmol", "procedure,_shortened": "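Recombinant human UBE1 (10 pmol) was incubated with C-terminally biotinylated peptide (5 nmol) or 0.5% DMSO for 1.5 h at 4°C in 50 mM NaCl, 20 mM HEPES pH 7.4, 5 mM DTT. Streptavidin agarose was added for another 1.5 h at 4°C. Beads were washed three times in NP-40 buffer and heat-eluted (70°C, 10 min). Read-out was SDS-PAGE with silver stain.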"}},
  "note": "Non-standard residues stand in square brackets, D forms with d. Residues, ends and D or L forms follow the SMILES beside them. Nle = CCCC[C@H](N)C(=O)O",
  "data": [
    {"compound": "NS(=O)(=O)OC[C@H]1C[C@@H](Nc2ccnc3cc(-c4cccc(SC(F)(F)F)c4)nn23)[C@H](O)[C@@H]1O", "note": "[TAK-243]", "values": [
      {"measurement": "stable disease, patients", "setting": "advanced solid tumors; 11 patients of twenty evaluable", "result": 55, "unit": "%"},
      {"measurement": "partial response, evaluable patients", "setting": "advanced solid tumors; one of twenty evaluable patients", "result": 5, "unit": "%"}
    ]},
    {"compound": "CCCC[C@H](NC(C)=O)C(=O)N[C@@H](CO)C(=O)N[C@H](C(=O)N1CCC[C@H]1C(=O)N[C@@H](C)C(=O)N[C@@H](CCCNC(=N)N)C(=O)N[C@@H](CCCNC(=N)N)C(=O)N[C@@H](CCCNC(=N)N)C(=O)N[C@@H](CC(C)C)C(=O)N[C@@H](CCCC)C(=O)N[C@@H](CCCNC(=N)N)C(=O)N[C@@H](CC(=O)O)C(=O)N[C@@H](Cc1ccccc1)C(=O)N[C@@H](CCCCN)C(=O)N[C@@H](CCCNC(=N)N)C(=O)N[C@@H](CC(C)C)C(=O)N[C@@H](CCC(N)=O)C(N)=O)[C@@H](C)O", "note": "[UBE2A] (Ac-[Nle]STPARRRL[Nle]RDFKRLQ-NH2)", "values": [
      {"measurement": "effect of UBE1 on deuterium exchange of the peptide, in words", "setting": "UBE1 [1]", "result": "no meaningful effect"}
    ]},
    {"compound": "BSTP8RRRLBRXFKRLQLys(biotin) (sidechain bridge or staple) [C-terminally biotinylated SAH-UBE2A]", "values": [
      {"measurement": "binding to recombinant UBE1 by streptavidin pull-down and silver stain, in words", "setting": "UBE1 [2]", "result": "directly and robustly binds"}
    ]}
  ]
}
